From ChEMBL document CHEMBL4385668, “Synthesis and in vitro anticancer activity of new gemcitabine-nucleoside analogue dimers containing methyltriazole or ester-methyltriazole linker” (Bioorg Med Chem Lett, 2019) come the findings set out here.

In experiment [1] the test system is HeLa. The experiment can be described thus: Cytotoxicity in human HeLa cells assessed as reduction in cell viability incubated for 72 hrs by SRB assay. It counts as functional, cell-based. The gist of the method:
(§1)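 SRB assay of cell viability in human cancer lines (HeLa, KB, A549, U87, HepG2) and normal dermal fibroblasts (HDF). IC50 values are […] of three independent experiments.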
Background: In SRB staining, fixed cells bind dye roughly in proportion to their protein.

Experiment [2] relates to A549. The experiment is described as follows: Cytotoxicity in human A549 cells assessed as reduction in cell viability incubated for 72 hrs by SRB assay. The following applies: A549, 72 h. It counts as functional, cell-based. The gist of the method: as §1
Experiment [3] relates to HepG2. The experiment is described as follows: Cytotoxicity in human HepG2 cells assessed as reduction in cell viability incubated for 72 hrs by SRB assay. It counts as functional, cell-based. To be noted: HepG2, 72 h. The method in brief: as §1
The subject of experiment [4] is KB. The experiment is described as follows: Cytotoxicity in human KB cells assessed as reduction in cell viability incubated for 72 hrs by SRB assay. It counts as functional, cell-based. The method in brief: as §1
Experiment [5] relates to NHDF. The experiment is described as follows: Cytotoxicity in human NHDF cells assessed as reduction in cell viability incubated for 72 hrs by SRB assay. It counts as cell-based. The gist of the method:
as §1

Experiment [6] concerns U-87 MG. The experiment can be described thus: Cytotoxicity in human U87 cells assessed as reduction in cell viability incubated for 72 hrs by SRB assay. It counts as functional, cell-based, U-87MG ATCC. The gist of the method: as §1
Experiment [7] in a line: Selectivity index, ratio of IC50 for cytotoxicity in human NHDF cells to IC50 for cytotoxicity in human U87 cells. The gist of the method: (§2)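 Selectivity index is the IC50 in normal HDF fibroblasts divided by the IC50 in the given cancer line.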
Experiment [8] in a line: Selectivity index, ratio of IC50 for cytotoxicity in human NHDF cells to IC50 for cytotoxicity in human A549 cells. The gist of the method:
as §2

A short description of experiment [9]: Selectivity index, ratio of IC50 for cytotoxicity in human NHDF cells to IC50 for cytotoxicity in human KB cells. The method in brief:
as §2

Experiment [10] can be described thus: Selectivity index, ratio of IC50 for cytotoxicity in human NHDF cells to IC50 for cytotoxicity in human HepG2 cells. The gist of the method:
as §2

A short description of experiment [11]: Selectivity index, ratio of IC50 for cytotoxicity in human NHDF cells to IC50 for cytotoxicity in human HeLa cells. The method in brief: as §2

In general, IC50 refers to the concentration that gives 50% inhibition. Turning to `Cc1cn([C@H]2C[C@H](OC(=O)OC(C)(C)C)[C@@H](Cn3cc(COC(=O)Nc4ccn([C@@H]5O[C@H](CO)[C@@H](O)C5(F)F)c(=O)n4)nn3)O2)c(=O)[nH]c1=O`, the IC50 in experiment [1] is 9.65 µM; in experiment [2], 8.5 µM; in experiment [3] it was 11.1 µM; in [4], 10.7 µM; in [5] it was 15 µM; in experiment [6] it was 9.68 µM.
`O=C(Nc1ccn([C@@H]2O[C@H](Cn3cc(CNc4ccn([C@@H]5O[C@H](CO)[C@@H](O)C5(F)F)c(=O)n4)nn3)[C@@H](O)C2(F)F)c(=O)n1)OCc1ccccc1`: the “Ratio IC50” value was found to be 2.27 in experiment [7]; 2.34 in experiment [8]; 2.44 in [9]; 2.18 in experiment [10]; 2.39 in [11]. The IC50 in experiment [1] turned out to be 4.23 µM; in experiment [2], 4.31 µM; in experiment [3], 4.64 µM; in experiment [4], 4.14 µM; in experiment [5] it was 10.1 µM; in experiment [6], 4.45 µM.
Turning to `CC(C)(C)OC(=O)O[C@@H]1[C@@H](Cn2cc(COC(=O)Nc3ccn([C@@H]4O[C@H](CO)[C@@H](O)C4(F)F)c(=O)n3)nn2)O[C@@H](n2ccc(N)nc2=O)C1(F)F`, the “Ratio IC50” value in experiment [7] came to 3.99; in [8] it was 4.06; in experiment [9], 4.16; in experiment [10] it was 3.77; in experiment [11] it was 4.38. Also, the IC50 in [1] was determined as 2.01 µM; in experiment [2], 2.17 µM; in experiment [3], 2.34 µM; in experiment [4], 2.12 µM; in [5], 8.81 µM; in experiment [6] it was 2.21 µM.
With `O=C(Nc1ccn([C@@H]2O[C@H](CO)[C@@H](O)C2(F)F)c(=O)n1)OCc1cn(C[C@H]2O[C@@H](n3ccc(NC(=O)OCc4ccccc4)nc3=O)C(F)(F)[C@@H]2O)nn1`, the “Ratio IC50” value is listed as 3.79 in experiment [7]; 3.85 in experiment [8]; 4.04 in experiment [9]; 3.67 in [10]; 4.1 in [11]. Moreover, the IC50 in [1] was found to be 1.98 µM; in [2], 2.11 µM; in [3] it was 2.21 µM; in experiment [4] it was 2.01 µM; in [5] it was 8.12 µM; in experiment [6], 2.14 µM.
For the molecule `O=c1[nH]c(=O)n([C@H]2C[C@H](O)[C@@H](Cn3cc(CNc4ccn([C@@H]5O[C@H](CO)[C@@H](O)C5(F)F)c(=O)n4)nn3)O2)cc1F`, the IC50 is 78.9 µM in [1]; 79.3 µM in [2]; 78.9 µM in experiment [3]; 81.5 µM in experiment [4]; 106 µM in experiment [5]; 80.3 µM in [6].
`CC(C)(C)OC(=O)O[C@H]1C[C@H](n2cc(F)c(=O)[nH]c2=O)O[C@@H]1Cn1cc(CNc2ccn([C@@H]3O[C@H](CO)[C@@H](O)C3(F)F)c(=O)n2)nn1`: the “Ratio IC50” value in experiment [7] is 2.91; in [8] it was 2.35; in [9], 2.97; in experiment [10], 2.41; in experiment [11], 2.94. Further, the IC50 was 4.68 µM in [1]; 5.86 µM in experiment [2]; 5.71 µM in experiment [3]; 4.62 µM in [4]; 13.7 µM in experiment [5]; 4.73 µM in experiment [6].
`Nc1ccn([C@@H]2O[C@H](CO)[C@@H](O)[C@@H]2O)c(=O)n1` [CYTARABINE]: the “Ratio IC50” value is given as 1.73 in experiment [7]; 1.44 in experiment [8]; 1.23 in [9]; 1.75 in experiment [10]; 1.41 in [11]. Besides, the IC50 in experiment [2] was 3.47 µM; in [5], 4.99 µM; in experiment [6] it was 2.88 µM.
For `O=C(Nc1ccn([C@@H]2O[C@H](Cn3cc(CNc4ccn([C@@H]5O[C@H](CO)[C@@H](O)C5(F)F)c(=O)n4)nn3)[C@@H](OC(=O)c3ccccc3)C2(F)F)c(=O)n1)c1ccccc1`, the IC50 in experiment [1] turned out to be 5.41 µM; in [2], 6.01 µM; in experiment [3], 5.82 µM; in experiment [4], 5.34 µM; in experiment [5], 14.2 µM; in [6], 5.5 µM.
As for `O=c1[nH]c(=O)n([C@H]2C[C@H](O)[C@@H](CO)O2)cc1F` [FLOXURIDINE], the “Ratio IC50” value in experiment [7] is reported as 2.13; in experiment [8], 2.21; in experiment [9] it was 1.5; in experiment [10], 1.47; in experiment [11], 2.01. Moreover, the values for the IC50 in [2], in [5] and in experiment [6] were 5.91 µM, 13.1 µM and 6.14 µM, respectively.
Turning to `Cc1cn([C@H]2C[C@H](O)[C@@H](Cn3cc(COC(=O)Nc4ccn([C@@H]5O[C@H](CO)[C@@H](O)C5(F)F)c(=O)n4)nn3)O2)c(=O)[nH]c1=O`, the IC50 in experiment [1] was determined as 13.5 µM; in experiment [2], 13.4 µM; in experiment [3], 14.6 µM; in experiment [4] it was 13.1 µM; in experiment [5], 16.9 µM; in experiment [6], 13.5 µM.
Regarding `Cc1cn([C@H]2C[C@H](OC(=O)OC(C)(C)C)[C@@H](Cn3cc(CNc4ccn([C@@H]5O[C@H](CO)[C@@H](O)C5(F)F)c(=O)n4)nn3)O2)c(=O)[nH]c1=O`, the half-inhibitory concentration (IC50) in experiment [1] is 6.3 µM; in [2] it was 6.07 µM; in experiment [3], 6.34 µM; in experiment [4] it was 7.07 µM; in [5], 14.2 µM; in experiment [6], 6.97 µM.
For `Nc1ccn([C@@H]2O[C@H](Cn3cc(COC(=O)Nc4ccn([C@@H]5O[C@H](CO)[C@@H](O)C5(F)F)c(=O)n4)nn3)[C@@H](O)C2(F)F)c(=O)n1`, the IC50 in experiment [1] is 12.4 µM; in experiment [2] it was 11.4 µM; in experiment [3] it was 10.8 µM; in experiment [4], 11.3 µM; in experiment [5], 15.8 µM; in experiment [6], 12.6 µM.
Turning to `O=C(Nc1ccn([C@@H]2O[C@H](CO)[C@@H](O)C2(F)F)c(=O)n1)OCc1cn(C[C@H]2O[C@@H](n3cc(F)c(=O)[nH]c3=O)C[C@@H]2O)nn1`, the IC50 turned out to be 6.7 µM in [1]; 8.01 µM in [2]; 7.66 µM in experiment [3]; 6.52 µM in experiment [4]; 10.2 µM in experiment [5]; 7.56 µM in experiment [6].
`Nc1ccn([C@@H]2O[C@H](Cn3cc(CNc4ccn([C@@H]5O[C@H](CO)[C@@H](O)C5(F)F)c(=O)n4)nn3)[C@@H](O)C2(F)F)c(=O)n1`: the IC50 is 16.2 µM in experiment [1]; 16.1 µM in experiment [2]; 15.1 µM in [3]; 15.9 µM in [4]; 29.3 µM in experiment [5]; 16.5 µM in experiment [6].
As to `Cc1cn([C@H]2C[C@H](O)[C@@H](Cn3cc(CNc4ccn([C@@H]5O[C@H](CO)[C@@H](O)C5(F)F)c(=O)n4)nn3)O2)c(=O)[nH]c1=O`, the IC50 in experiment [1] is 129 µM; in experiment [2], 126 µM; in experiment [3], 130 µM; in experiment [4], 131 µM; in [5] it was 152 µM; in experiment [6] it was 128 µM.
